# The list is not random: actives were taken first. Their share in the collection is about 4.8%.
# PAFAH1B2 inh – inhibitors of human PAFAH1B2 | inhibition, % at 3.39 µM | hit rate 1.2% among 340,000 | AID 492953 | P68402 | recombinant PAFAH1B2, FP-rhodamine activity probe, fluorescence polarization;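 active = inhibition above the mean of all tested compounds plus 3 SD, cut at about 24% in these data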
# Target sequence (P68402 whole entry, looked up): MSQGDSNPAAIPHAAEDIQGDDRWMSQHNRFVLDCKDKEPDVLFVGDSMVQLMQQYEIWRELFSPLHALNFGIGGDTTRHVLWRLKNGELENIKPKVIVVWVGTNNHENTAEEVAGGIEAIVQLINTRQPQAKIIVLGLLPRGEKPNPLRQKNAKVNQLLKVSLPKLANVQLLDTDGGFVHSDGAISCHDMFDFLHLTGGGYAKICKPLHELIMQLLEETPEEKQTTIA
# pPAFAH inh – inhibitors of human plasma PAF acetylhydrolase (pPAFAH); hit rate 1.5% among 330,000; recombinant pPAFAH, FP-rhodamine probe fluorescence polarization; inhibition, % at 3.39 µM;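 active = inhibition above the mean inhibition across the screen plus 3 SD, cut at about 25% in these data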;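 also: inhibitors block binding of the rhodamine activity-based probe so polarization drops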
# PAFAH1B3 FP inh – blocks human PAF acetylhydrolase 1B catalytic subunit 3 | Q15102 | recombinant PAFAH1B3, FP-rhodamine probe, fluorescence polarization | inhibition, % at 3.39 µM | hit rate 0.28% among 340,000 | AID 492972;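 active = inhibition above the screen-wide average of all tested compounds plus 3 SD, cut at about 25% in these data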
# Target sequence (Q15102 whole entry, looked up): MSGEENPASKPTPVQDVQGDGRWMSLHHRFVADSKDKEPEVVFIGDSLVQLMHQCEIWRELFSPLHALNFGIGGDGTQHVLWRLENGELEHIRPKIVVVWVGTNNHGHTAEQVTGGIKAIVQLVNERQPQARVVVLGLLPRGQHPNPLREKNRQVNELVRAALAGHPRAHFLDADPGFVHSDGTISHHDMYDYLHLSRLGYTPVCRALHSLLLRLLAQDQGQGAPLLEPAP
# PAFAH2 inh – inhibitors of human PAFAH2; Q99487; recombinant PAFAH2, FP-rhodamine activity probe, fluorescence polarization; inhibition, % at 3.39 µM; hit rate 0.99% among 340,000; AID 492956;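 active = inhibition above the mean over all tested compounds plus 3 SD, cut at about 30% in these data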;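 also: inhibitors block probe labeling of enzyme so polarization drops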
# UCH37 DUB inh – human UCH37 deubiquitinating enzyme inhibition; Q9Y5K5; purified proteasome/UCH37, Ub-AMC cleavage fluorescence; inhibition, % (no concentration beside the values); hit rate 0.33% among 330,000; AID 588478;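 active = mean inhibition over replicate wells above about 20%, limit read from the data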
#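 Signal – fluorescence, ex 355 nm, em 460 nm · System – Proteasome-bound UCH37 · Input – 0.15 nM proteasome as dispensed · Timing – 30 min preincubation with enzyme, 25 min cleavage at room temperature · Read-out basis – percent inhibition of cleavage signal versus uninhibited and no-proteasome wells · Medium – Tris-HCl pH 7.4 with ATP-MgCl2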
# GRIN3A LBD mod – modulates the human NR3A ligand-binding domain; Tm shift relative to glycine control, % at 25 µM; NR3A LBD differential scanning fluorimetry, Tm shift; 0% = protein alone, 100% = glycine-bound protein; hit rate 2.5% among 340,000;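 active = melting temperature shift of at least 10% of the positive control shift, at one fixed dose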
# A number is an active result; i = inactive; nt = not tested or not shown; ! = not active in a repeat.
SMILES,PAFAH1B2 inh,pPAFAH inh,PAFAH1B3 FP inh,PAFAH2 inh,UCH37 DUB inh,GRIN3A LBD mod
Cc1ccc(C=NNC(=O)Cc2ccc(O)cc2)s1,nt,nt,nt,nt,i,nt
O=C(Nc1cccc(NC(=O)c2ncn[nH]2)c1)c1cccc(Cl)c1,i,i,i,i,i,12
COc1cccc(C=Nn2nnnc2N)c1,nt,nt,nt,nt,i,nt
COc1ccc(C=Nc2oc(-c3ccccc3)cc2C#N)cc1OC,nt,nt,nt,nt,i,nt
Cc1c(NC(=O)COC(=O)C23CC4CC(CC(Br)(C4)C2)C3)c(=O)n(-c2ccccc2)n1C,26,i,i,i,i,i
Cc1cccc(NC(=O)c2cc(-c3ccc(C)c(C)c3O)n[nH]2)c1,i,nt,i,i,i,35
CN1c2ccsc2C(O)=C(C(=S)Nc2ccccc2)S1(=O)=O,i,i,i,i,21,i
CS(=O)(=O)Nc1nnc(CCc2ccccc2)s1,i,i,i,i,i,i
Cc1ccc(S(=O)(=O)c2c(N)n(N=Cc3ccco3)c3nc4ccccc4nc23)cc1C,nt,nt,nt,nt,i,nt
Cc1ccc2nc(-c3ccc(NC(=O)CCN4C(=O)c5ccccc5C4=O)cc3)sc2c1,i,i,i,i,nt,18.0
COc1ccc(C(=O)NN=Cc2cc3ccccc3[nH]c2=S)cc1,nt,nt,nt,nt,i,nt
CCNC(=S)N(Cc1ccc2c(c1)OCO2)C1CC(=O)N(c2ccc(OC)cc2)C1=O (stereo not given),i,i,i,i,i,26
COc1ccc(C(=O)Nc2ccc(S(=O)(=O)N3CCCC3)cc2)cc1,i,i,i,i,i,14.4
CC(=O)c1sc(=S)n(-c2ccccc2)c1C,i,i,i,i,i,i
CCCCCNC(=O)C(=O)C1C(=O)Nc2ccccc21 (stereo not given),i,i,i,i,i,28
COc1ccc(CNC(=O)CC(C)=NNC(=O)Cc2ccc(OC)c(OC)c2)cc1,nt,nt,nt,nt,i,nt
C=CCNC(=S)NN=Cc1ccc(C)s1,nt,nt,nt,nt,i,nt
Cc1c(Cl)cccc1NC(=O)CC1Sc2ccccc2NC1=O (stereo not given),i,i,i,i,i,10.3
CCCN1C(=O)C(=NOCC(=O)NC23CC4CC(CC(C4)C2)C3)c2ccccc21,nt,nt,nt,nt,i,nt
COc1cc(CC(=O)O)ccc1O,i,34.2,i,i,i,i
CCc1c(C(=O)NN=Cc2ccc(C)o2)csc1C,nt,nt,nt,nt,i,nt
Cc1ccc(N(CC(=O)O)S(C)(=O)=O)cc1Cl,i,i,i,i,i,12
Oc1ccc(Cl)cc1-c1cc(-c2ccco2)[nH]n1,i,i,i,i,i,11
Cc1ccc(S(=O)(=O)Nc2ccccc2C=Nc2nc3ccccc3n2C)cc1,nt,nt,nt,nt,i,nt
Cc1cccc2sc(NC(=O)c3ccc(NS(=O)(=O)c4cccs4)cc3)nc12,i,i,i,i,i,35.8
SMILES,PAFAH1B2 inh,pPAFAH inh,PAFAH1B3 FP inh,PAFAH2 inh,UCH37 DUB inh,GRIN3A LBD mod
Cn1c2ccccc2c(=O)c2cc(C#Cc3ccc(N)cc3)ccc21,i,i,i,i,i,i
O=[N+]([O-])c1cc(C=NO)ccc1N1CCCC1,nt,nt,nt,nt,i,nt
CCCCCCCC#Cc1ccccc1/C=N/S(=O)c1ccc(C)cc1 (stereo not given),nt,i,nt,nt,nt,15.8
Cc1ccc(NC(=O)c2cc(-c3cc(C)c(C)cc3O)n[nH]2)cc1C,i,i,i,i,i,33
CC(c1ccco1)N(C(=O)Nc1ccc(Cl)cc1)c1ccccn1 (stereo not given),i,i,i,i,i,10.5
Cc1cccc2cc(C=NNC(=O)c3ccccc3O)c(Cl)nc12,nt,nt,nt,nt,i,nt
CCOC(=O)c1c(N=Cc2cc(C)ccc2O)sc2c1CCN(C)C2,nt,nt,nt,nt,i,nt
CC(=O)Nc1ccc(NC(=O)Nc2cc(C)cc(C)c2)cc1,nt,i,nt,nt,i,29
Clc1cccc(-c2nc(NCc3cccnc3)c3ccccc3n2)c1,i,i,i,i,i,21.6
COc1ccc([C@@H]2CC=C(C(=O)O)[C@H](c3ccc(F)cc3)N2S(=O)(=O)c2ccccc2C)cc1,25,i,i,i,i,i
Cc1occc1C(=O)Nc1ccc2c(c1)CCC2,i,i,i,i,i,11.2
Cc1ccc(C)c(NC(=O)c2cc(-c3cc(C)c(C)cc3O)n[nH]2)c1,i,i,i,i,i,28
CC(=NNC(=O)c1cccc(O)c1)c1cccc(NC(=O)c2ccc(F)cc2)c1,nt,nt,nt,nt,i,nt
Oc1ccc2ccccc2c1CNc1cnc2ccccc2c1,i,i,i,i,i,i
Cc1nc2oc3c(NCc4ccccc4)ncnc3c2c2c1COC(C)(C)C2,i,27,i,i,i,i
O=C(CN1c2ccccc2Sc2ccccc21)NN=Cc1ccc(Cl)cc1Cl,nt,nt,nt,nt,i,nt
CCCCOC(=O)Nc1ccc(S(=O)(=O)Nc2ccc([N+](=O)[O-])cc2)cc1,i,i,i,i,i,17
O=C(c1ccc(COc2ccc(Cl)cc2)o1)N1CCN(Cc2ccc3c(c2)OCO3)CC1,i,i,i,i,i,i
CC(C)(C)c1ccc(C(=O)NCCCNC(=O)c2ccco2)cc1,i,i,i,i,i,i
O=C(c1ccc(COc2ccccc2Cl)o1)N1CCN(Cc2ccc3c(c2)OCO3)CC1,i,i,i,i,i,15!
Cc1cccc(C=NNC(=O)c2ccc(NC(=O)c3ccccc3Cl)cc2)n1,nt,nt,nt,nt,i,nt
C=CCn1c(SCC(=O)c2ccc(O)c(O)c2)nnc1-c1ccc(OC)cc1,i,29.8,i,i,i,i
O=S(=O)(Nc1nc2ccccc2nc1N1CCN(c2ccccc2)CC1)c1ccc(F)cc1,i,i,i,i,i,24
O=[N+]([O-])c1ccccc1NN=Cc1ccc2c(c1)OCO2,nt,nt,nt,nt,i,nt
CCCc1ccc2oc(C(=O)N3CCN(C4CCS(=O)(=O)C4)CC3)c(C)c2c1 (stereo not given),i,i,i,i,i,i
SMILES,PAFAH1B2 inh,pPAFAH inh,PAFAH1B3 FP inh,PAFAH2 inh,UCH37 DUB inh,GRIN3A LBD mod
Clc1ccc(/C=N/Nc2ncnc3ccccc23)cc1Cl,i,i,i,i,nt,16.7
CCOc1ccc(N/C=C/C(=O)c2ccc3ccccc3c2)c([N+](=O)[O-])c1,i,i,i,i,i,37
O=C(CN1CSCC1=O)N1CCN(S(=O)(=O)c2ccc(Cl)cc2)CC1,28.6,i,i,i,i,i
CC(=NNC(=O)c1ccc(C)s1)c1cccc(NC(=O)COc2ccc(Cl)cc2Cl)c1,nt,nt,nt,nt,i,nt
O=C(O)COc1ccccc1C=NNC(=O)c1ccc(F)cc1,nt,nt,nt,nt,i,nt
Cc1ccsc1C=NNC(=O)C(=O)NCC(C)C,nt,nt,nt,nt,i,nt
CCCCN1C(=O)C(=O)N(CC(=O)Nc2sc(CC)cc2C(=O)OCC)C1=O,i,33.3,i,i,i,12.8
Cc1ccc(NC(=O)NCc2ccncc2)cc1Cl,i,i,i,i,i,i
Cc1cc(C(=O)NN=Cc2cccnc2)n[nH]1,nt,nt,nt,nt,i,nt
Clc1ccccc1OCc1nc(-c2ccc(Br)o2)no1,i,i,i,i,i,i
O=C1C(=Cc2ccco2)CCCC1=Cc1ccco1,i,nt,i,i,i,i
CN(CCOc1ccc(Cl)cc1)C(=O)CNS(=O)(=O)c1ccc(N(C)C)c([N+](=O)[O-])c1,i,nt,i,i,i,i
COc1ccc(C(=O)NCC(=O)NN=C/C=C/c2ccccc2)cc1OC,nt,nt,nt,nt,i,nt

# Bioassay records from PubChem BioAssay.
